Tests used:
Oryctolagus cuniculus [1] = organism: Oryctolagus cuniculus; assay: Tested for conduction time measured at a pacing rate of 3 Hz in vitro with rabbit heart tissue preparations.; assay type: functional
Outline: (§1)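 Isolated rabbit heart tissues, all from one heart, each its own baseline; 2 h equilibration, perfusate changed every 15 min, basal stimulation 2 Hz between measurements. Exposed to 10^-7, 10^-6 and 10^-5 M drug, 15 min each; values reported at 10^-5 M as percent change from baseline. Drug solutions prepared daily in glass-distilled water. Force and rate recorded on polygraph.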

Canis familiaris [2] = assay: Conduction time from the atrium to His bundle was tested in dogs at a dose of 1.0 mg/kg through intravenous administration. (baseline value- 73+/-3 ); assay type: functional, Canis lupus familiaris
Canis familiaris [3] = assay: Compound was tested in vivo in dogs at a dose of 0.3 mg/kg through intravenous route and time at which ventricular fibrillation was induced was recorded.(Base line value-6); assay type: functional, Canis lupus familiaris, Cardiac ventricle
Outline: (§2)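 Dogs with myocardial infarction were studied 3-9 days after infarction. They were reanesthetized with pentobarbital, ventilated, and electrodes were placed via thoracotomy; blood gases were monitored. Control ERPs and reproducible inducibility were set by programmed electrical stimulation, then cumulative iv doses were given. Agents were in glass-distilled water or NaOH-neutralized saline (pH 6.7-7.0). Animals were counted per category: NI, nonsustained, sustained, VF, or AV block preventing atrial pacing.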

Canis familiaris [4] = assay: Conduction time from Q wave to T wave of lead II electrocardiogram corrected for heart rate was tested in dogs at a dose of 0.3 mg/kg through intravenous administration. (baseline value- 352+/-7); assay type: functional, Canis lupus familiaris
Canis familiaris [5] = assay: Compound was tested in vivo in dogs at a dose of 0.1 mg/kg through intravenous route and time at which sustained ventricular arrhythmias were induced was recorded.(Base line value-3); assay type: functional, Canis lupus familiaris, Cardiac ventricle; outline: as §2
Canis familiaris [6] = assay: Conduction time from the His bundle to the onset of ventricular depolarizations was tested in dogs at a dose of 0.1 mg/kg through intravenous administration. (baseline value- 17+/-1 ); assay type: functional, Canis lupus familiaris, Cardiac ventricle
Canis familiaris [7] = assay: Compound was tested in vivo in dogs at a dose of 1.0 mg/kg through intravenous route and time at which ventricular arrhythmias were not indicible was recorded.(Base line value-1); assay type: functional, Canis lupus familiaris, Cardiac ventricle; outline: as §2
Canis familiaris [8] = assay: Conduction time from the His bundle to the onset of ventricular depolarizations was tested in dogs at a dose of 1.0 mg/kg through intravenous administration. (baseline value- 17+/-1 ); assay type: functional, Canis lupus familiaris, Cardiac ventricle
Canis familiaris [9] = assay: Compound was tested in vivo in dogs at a dose of 1.0 mg/kg through intravenous route and time at which sustained ventricular arrhythmias were induced was recorded.(Base line value-3); assay type: functional, Canis lupus familiaris, Cardiac ventricle; outline: as §2
Canis familiaris [10] = assay: Compound was tested in vivo in dogs at a dose of 1.0 mg/kg through intravenous route and time at which ventricular fibrillation was induced was recorded.(Base line value-6); assay type: functional, Canis lupus familiaris, Cardiac ventricle; outline: as §2
Canis familiaris [11] = assay: Compound was tested in vivo in dogs at a dose of 0.1 mg/kg through intravenous route and number of animals in which ventricular fibrillation was induced was recorded.(Base line value-6)
Oryctolagus cuniculus [12] = organism: Oryctolagus cuniculus; assay: Tested for force of contraction measured in mg at a pacing rate of 2 Hz in vitro with rabbit heart tissue preparations.; assay type: functional; outline: as §1
Canis familiaris [13] = assay: Conduction time from Q wave to T wave of lead II electrocardiogram corrected for heart rate was tested in dogs at a dose of 0.1 mg/kg through intravenous administration. (baseline value- 352+/-7); assay type: functional, Canis lupus familiaris
Oryctolagus cuniculus [14] = organism: Oryctolagus cuniculus; assay: Tested for conduction time measured at a pacing rate of 1 Hz in vitro with rabbit heart tissue preparations.; assay type: functional; outline: as §1
Canis familiaris [15] = assay: Conduction time from the His bundle to the onset of ventricular depolarizations was tested in dogs at a dose of 0.3 mg/kg through intravenous administration. (baseline value- 17+/-1 ); assay type: functional, Canis lupus familiaris, Cardiac ventricle
Canis familiaris [16] = assay: Conduction time from the atrium to His bundle was tested in dogs at a dose of 0.1 mg/kg through intravenous administration. (baseline value- 73+/-3 ); assay type: functional, Canis lupus familiaris
Canis familiaris [17] = assay: Conduction time for ventricular refractory period of the second premature stimulus was tested in dogs at a dose of 1.0 mg/kg through intravenous administration. (baseline value- 123+/-4); assay type: functional, Canis lupus familiaris, Cardiac ventricle
Oryctolagus cuniculus [18] = organism: Oryctolagus cuniculus; assay: Tested for rate automaticity measured in beats per minute from unpaced right atria of rabbit heart.; assay type: functional; outline: as §1
Canis familiaris [19] = assay: Compound was tested in vivo in dogs at a dose of 0.3 mg/kg through intravenous route and time at which sustained ventricular arrhythmias were induced was recorded.(Base line value-3); assay type: functional, Canis lupus familiaris, Cardiac ventricle; outline: as §2
Canis familiaris [20] = assay: Conduction time for ventricular refractory period of the first premature stimulus was tested in dogs at a dose of 1.0 mg/kg through intravenous administration. (baseline value- 137+/-4); assay type: functional, Canis lupus familiaris, Cardiac ventricle
Canis familiaris [21] = assay: Compound was tested in vivo in dogs at a dose of 0.3 mg/kg through intravenous route and time at which nonsustained ventricular arrhythmias were induced was recorded.(Base line value-1); assay type: functional, Canis lupus familiaris, Cardiac ventricle; outline: as §2
Canis familiaris [22] = assay: Compound was tested in vivo in dogs at a dose of 0.1 mg/kg through intravenous route and time at which ventricular arrhythmias were not indicible was recorded.(Base line value-1); assay type: functional, Canis lupus familiaris, Cardiac ventricle; outline: as §2
Canis familiaris [23] = assay: Conduction time for ventricular refractory period of the second premature stimulus was tested in dogs at a dose of 0.3 mg/kg through intravenous administration. (baseline value- 123+/-4); assay type: functional, Canis lupus familiaris, Cardiac ventricle
Canis familiaris [24] = assay: Conduction time from the atrium to His bundle was tested in dogs at a dose of 0.3 mg/kg through intravenous administration. (baseline value- 73+/-3 ); assay type: functional, Canis lupus familiaris
Oryctolagus cuniculus [25] = organism: Oryctolagus cuniculus; assay: Tested for effective refractory period measured at a pacing rate of 3 Hz in vitro with rabbit heart tissue preparations.; assay type: functional; parameters: unit: %; outline: as §1
Canis familiaris [26] = assay: Conduction time for ventricular refractory period of the second premature stimulus was tested in dogs at a dose of 0.1 mg/kg through intravenous administration. (baseline value- 123+/-4); assay type: functional, Canis lupus familiaris, Cardiac ventricle
Canis familiaris [27] = assay: Compound was tested in vivo in dogs at a dose of 0.3 mg/kg through intravenous route and time at which ventricular arrhythmias were not indicible was recorded.(Base line value-1); assay type: functional, Canis lupus familiaris, Cardiac ventricle; outline: as §2
Canis familiaris [28] = assay: Compound was tested in vivo in dogs at a dose of 0.1 mg/kg through intravenous route and time at which nonsustained ventricular arrhythmias were induced was recorded.(Base line value-1); assay type: functional, Canis lupus familiaris, Cardiac ventricle; outline: as §2
Oryctolagus cuniculus [29] = organism: Oryctolagus cuniculus; assay: Tested for effective refractory period measured at a pacing rate of 1 Hz in vitro with rabbit heart tissue preparations.; assay type: functional; outline: as §1
Canis familiaris [30] = assay: Compound was tested in vivo in dogs at a dose of 1.0 mg/kg through intravenous route and time at which nonsustained ventricular arrhythmias were induced was recorded.(Base line value-1); assay type: functional, Canis lupus familiaris, Cardiac ventricle; outline: as §2
Canis familiaris [31] = assay: Conduction time from Q wave to T wave of lead II electrocardiogram corrected for heart rate was tested in dogs at a dose of 1.0 mg/kg through intravenous administration. (baseline value- 352+/-7); assay type: functional, Canis lupus familiaris
Canis familiaris [32] = assay: Conduction time for ventricular refractory period of the first premature stimulus was tested in dogs at a dose of 0.1 mg/kg through intravenous administration. (baseline value- 137+/-4); assay type: functional, Canis lupus familiaris, Cardiac ventricle
Canis familiaris [33] = assay: Conduction time for ventricular refractory period of the first premature stimulus was tested in dogs at a dose of 0.3 mg/kg through intravenous administration. (baseline value- 137+/-4); assay type: functional, Canis lupus familiaris, Cardiac ventricle

In the case of `CCCCCCCN(CC)CCCC(O)c1ccc(NS(C)(=O)=O)cc1` (stereo not drawn) [IBUTILIDE], the CT3 (Oryctolagus cuniculus [1]) is reported as 31.2, the Time (Canis familiaris [2]) is reported as 77 ms and the Time (Canis familiaris [3]) is reported as 2 animals. For the same compound, the Time (Canis familiaris [4]) was 387 ms, the Time (Canis familiaris [5]) was 2 animals and the Time (Canis familiaris [6]) was 16 ms. For the same compound, the Time (Canis familiaris [7]) was 4 animals, the Time (Canis familiaris [8]) was 17 ms and the Time (Canis familiaris [9]) was 0 animals. It also gave a Time (Canis familiaris [10]) of 1 animals, a number of animals (Canis familiaris [11]) of 1 animals and an FOC (Oryctolagus cuniculus [12]) of 1.9. It also gave a Time (Canis familiaris [13]) of 372 ms, a CT1 (Oryctolagus cuniculus [14]) of 14.6 and a Time (Canis familiaris [15]) of 17 ms. For the same compound, the Time (Canis familiaris [16]) was 73 ms, the Time (Canis familiaris [17]) was 128 ms and the Rate (Oryctolagus cuniculus [18]) was -22. It also gave a Time (Canis familiaris [19]) of 0 animals, a Time (Canis familiaris [20]) of 146 ms and a Time (Canis familiaris [21]) of 2 animals. It also gave a Time (Canis familiaris [22]) of 3 animals, a Time (Canis familiaris [23]) of 139 ms and a Time (Canis familiaris [24]) of 75 ms. The ERP3 (Oryctolagus cuniculus [25]) was 15.8, the Time (Canis familiaris [26]) was 137 ms and the Time (Canis familiaris [27]) was 5 animals. For the same compound, the Time (Canis familiaris [28]) was 5 animals, the ERP1 (Oryctolagus cuniculus [29]) was 18 and the Time (Canis familiaris [30]) was 2 animals. The Time (Canis familiaris [31]) was 364 ms, the Time (Canis familiaris [32]) was 151 ms and the Time (Canis familiaris [33]) was 154 ms.

— ChEMBL document CHEMBL1125736, “N-[(omega-amino-1-hydroxyalkyl)phenyl]methanesulfonamide derivatives with class III antiarrhythmic activity” (1991)
